ABHD4 inh: ABHD4 inhibitors, primary screen, biochemical, fluorescence polarization, mouse | (Lyso)-N-acylphosphatidylethanolamine lipase (Mus musculus), Q8VD66 | purified mABHD4, FP-Rh probe fluorescence polarization | inhibition, % at 8.92 µM | hit rate 0.54% among 370,000 | AID 720543, 2013;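 active means inhibition exceeding the mean over every tested compound plus 3 SD, cut at about 30% in these data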
Target sequence (Q8VD66 whole entry, looked up): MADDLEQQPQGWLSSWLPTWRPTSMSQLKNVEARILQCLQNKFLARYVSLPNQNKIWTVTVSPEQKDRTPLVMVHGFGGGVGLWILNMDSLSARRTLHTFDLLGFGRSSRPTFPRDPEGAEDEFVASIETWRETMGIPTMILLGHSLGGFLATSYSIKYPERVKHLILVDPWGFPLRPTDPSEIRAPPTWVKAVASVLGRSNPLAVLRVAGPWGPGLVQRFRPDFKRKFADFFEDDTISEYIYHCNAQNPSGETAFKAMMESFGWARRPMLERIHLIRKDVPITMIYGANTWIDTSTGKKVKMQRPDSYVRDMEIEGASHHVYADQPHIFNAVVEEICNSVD
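Material: mouse ABHD4 enzyme, wild type; Benchmarks: S159A mutant high control, sample median low control; Buffer or medium: HEPES pH 7.0, NaCl, Pluronic buffer; Signal: fluorescence polarization; Read-out: percent inhibition of probe binding, normalized to plate controls; Timing: pre-incubation 45 min, probe exposure 60 min, at 25 °C; Dosing: 8.92 µM, single dose.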
SIAE primary: human SIAE inhibitors, primary screen, biochemical, fluorescence polarization, FP-Rh probe, 1536-well HTS; inhibition, % at 9.66 µM; Sialate O-acetylesterase (Homo sapiens), Q9HAT2; hit rate 0.69% among 370,000; AID 1053197, 2014; SIAE FP-Rh probe binding;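 active means inhibition above a cutoff: mean of compounds within the control limits plus 3 SD of those, cut at about 17% in these data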
TCR-CD3 inh: inhibitors of human TCR-CD3 interaction, primary screen, biochemical, fluorescence, TAMRA-labeled TCR probe; T-cell receptor (TCR); inhibition, % at 9.4 µM; hit rate 0.37% among 360,000; AID 651800, 2012;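 further: recombinant mutant TCR 2C K166C tagged with TAMRA read by polarization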
rCAG RNA binder: binders of r(CAG) RNA repeats, primary screen, biochemical, fluorescence. hit rate 1.3% among 370,000. AID 651821, 2012. inhibition, % at 3 µM. r(CAG) RNA repeat, TO-PRO-1 dye displacement fluorescence;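 active means inhibition above the plate cutoff, the mean of all test compounds on that plate plus 3 SD, cut at about 35% in these data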;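 further: higher means more dye released from RNA so lower well fluorescence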
PRMT1 FP inh: PRMT1 methyltransferase inhibitors, primary screen, biochemical, fluorescence polarization; Protein arginine N-methyltransferase 1 (Homo sapiens), Q99873; recombinant PRMT1, activity-based probe fluorescence polarization; inhibition, % at 2.79 µM; hit rate 1.3% among 370,000; AID 652257, 2013;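 active means inhibition above about 21% made by adding two undisclosed values, limit read from the data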
Target sequence (Q99873 whole entry, looked up): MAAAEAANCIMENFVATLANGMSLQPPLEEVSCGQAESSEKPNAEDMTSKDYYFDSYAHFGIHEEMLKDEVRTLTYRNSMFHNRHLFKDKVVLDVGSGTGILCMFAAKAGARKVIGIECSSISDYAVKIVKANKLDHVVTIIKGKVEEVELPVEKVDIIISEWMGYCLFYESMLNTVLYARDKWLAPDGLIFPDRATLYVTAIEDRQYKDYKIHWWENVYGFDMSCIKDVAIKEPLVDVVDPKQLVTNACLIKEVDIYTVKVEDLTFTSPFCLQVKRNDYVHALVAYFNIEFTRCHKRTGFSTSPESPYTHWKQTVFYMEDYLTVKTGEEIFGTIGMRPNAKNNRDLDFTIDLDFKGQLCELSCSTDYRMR
BSA TAMRA ctr: compounds interfering with TAMRA-BSA probe, counter-screen for TCR-CD3 interaction inhibitor project, biochemical, fluorescence, TAMRA-labeled BSA | shares compounds with TCR-CD3 inh | TAMRA-labeled BSA probe fluorescence counterscreen | inhibition, % at 9.4 µM | hit rate 10% among 1,200 | AID 652035, 2013; in the data active means inhibition above about 23%
TCR-CD3 inh conf: TCR-CD3 interaction inhibitors, retest, confirmation, biochemical, fluorescence, TAMRA-labeled TCR probe; shares compounds with TCR-CD3 inh; TAMRA-labeled TCR probe fluorescence binding assay; inhibition, % at 9.4 µM; hit rate 48% among 1,200
Of the large screens only hits and unclear results are named; the others gave an inactive call (follow-up assays come after a bar, where shown). This is a sample that favours compounds with a hit; in the whole collection about 3.3% have one here. Unless noted, no stated cut-off is given here; in the data, active means inhibition above about 19%; inactive means the rest.

O=c1c2c3c(sc2n(CCN2CCOCC2)c(=O)n1C1CCCCC1)CCCCC3	none
Cc1ccc(C(=O)/C=C/NNC(=O)c2ccccc2O)cc1	TCR-CD3 inh 19 | BSA TAMRA ctr inactive | TCR-CD3 inh conf inactive
COc1ccc(OCC(=O)N2CCC(n3nccc3NC(=O)C3CC3)CC2)cc1	TCR-CD3 inh 21 | BSA TAMRA ctr inactive | TCR-CD3 inh conf inactive
Cc1ccc(OCC(=O)c2c(N)n(C)c(=O)n(C)c2=O)c([N+](=O)[O-])n1	TCR-CD3 inh 36 | BSA TAMRA ctr inactive | TCR-CD3 inh conf 26
Cc1cc2cc(CNC(=O)c3cccc([N+](=O)[O-])c3)ccc2n1C	TCR-CD3 inh 26 | BSA TAMRA ctr inactive | TCR-CD3 inh conf inactive
CCOc1cc(CCNC(=O)c2cc3sccc3n2CC)ccc1OC	none (no result: TCR-CD3 inh)
CCn1c(=O)c(C(=O)Nc2ncccc2O)c(O)c2ccccc21	TCR-CD3 inh 34 | BSA TAMRA ctr inactive | TCR-CD3 inh conf inactive
COC(=O)CSc1nnc(-c2cc(-c3ccccc3)n[nH]2)n1N	none (no result: TCR-CD3 inh)
CC(C)CN(C(=O)COC(=O)Cn1cnc2ccccc2c1=O)C1CCS(=O)(=O)C1 (stereo unspecified)	none
C=CCN1C(=O)/C(=C\C(C)=C\c2ccccc2)SC1=S	none
O=C(NNC(=O)OCc1ccccc1)OCc1ccccc1	TCR-CD3 inh 111 | BSA TAMRA ctr inactive | TCR-CD3 inh conf inactive
COc1ccc(C(=O)Nc2ccc(OCc3ccccc3)cc2)cc1[N+](=O)[O-]	none
O=C(Cc1ccc(Cl)cc1Cl)Nc1cccc(S(=O)(=O)Nc2ccccc2F)c1	none
C/C(Cn1cnc([N+](=O)[O-])n1)=N\NC(=O)c1ccc(O)cc1O	TCR-CD3 inh 19 | BSA TAMRA ctr inactive | TCR-CD3 inh conf inactive
Cc1cc2c(c(=O)o1)[C@@]1(C(=O)Nc3ccccc31)C1=C(CCCC1=O)O2	none
CN1CCN(c2ncnc3c2ncn3[C@H]2CN(Cc3ccccc3)C[C@@H](CO)O2)CC1	none
Cc1c(CCOC(=O)c2ccc(Cl)cc2Cl)sc[n+]1CC(=O)c1ccc(Br)cc1	none
COC(=O)C1=C(C)N(C)C(=NCc2ccc(C(F)(F)F)cc2)NC1c1ccccc1C(F)(F)F (stereo unspecified)	none
Cc1cc(C(=O)N/N=C/c2c(CO)cnc(C)c2O)c2ccccc2n1	TCR-CD3 inh 23 | BSA TAMRA ctr inactive | TCR-CD3 inh conf inactive
O=C(COC(=O)c1cc(-c2cccs2)nn1-c1ccccc1)Nc1ccc(Cl)c([N+](=O)[O-])c1	TCR-CD3 inh 45 | BSA TAMRA ctr inactive | TCR-CD3 inh conf inactive
CCCNC(=O)C(Cc1ccccc1)NC(=O)c1ccc(C(F)(F)F)cc1 (stereo unspecified)	TCR-CD3 inh 22 | BSA TAMRA ctr inactive | TCR-CD3 inh conf inactive
CC(=O)/C(=N/Nc1ccc(C)cc1)Sc1nnc(CCc2ccccc2)n1-c1ccccc1	none
Cc1ccc(C(=O)NC(=S)NNC(=O)c2ccccc2O)cc1	TCR-CD3 inh 19 | BSA TAMRA ctr inactive | TCR-CD3 inh conf inactive
Cc1ccccc1N1C(=O)C(Cl)=C(N2CCOCC2)C1=O	none
Cc1ccc2nc(C(C)(C)C)c(Cc3ccccc3C(F)(F)F)n2c1	none
O=C(C(=O)N1CCC(c2ccccc2)CC1)c1ccc(F)c(F)c1	TCR-CD3 inh 24 | BSA TAMRA ctr inactive | TCR-CD3 inh conf inactive
Cc1cc2cc(CNC(=O)c3ccc(S(=O)(=O)N4CCOCC4)cc3)ccc2n1C	TCR-CD3 inh 48 | BSA TAMRA ctr inactive | TCR-CD3 inh conf inactive
O=C(O)CC(CCc1ccccc1)OC1OC(CO)C(O)C(O)C1O (stereo unspecified)	TCR-CD3 inh 32 | BSA TAMRA ctr inactive | TCR-CD3 inh conf 30
Cc1cccc(C)c1NC(=O)CN1CCN(C(=O)c2cc(C3CC3)nn2-c2ccccc2)CC1	none
CC1CCN(C(=O)c2ccc(S(=O)(=O)N3CCOCC3)cc2)CC1	none
O=C(/C=C/c1ccc2c(c1)OCO2)NCCS(=O)(=O)N1CCN(c2ccccc2)CC1	none
Cc1cc2cc(CNC(=O)c3ccc(S(=O)(=O)N(C)C)cc3)ccc2n1C	TCR-CD3 inh 25 | BSA TAMRA ctr inactive | TCR-CD3 inh conf inactive
Cc1ccc(NC(=S)Nc2ccc(C(C)C)cc2)cc1S(=O)(=O)N1CCCCCC1	TCR-CD3 inh 22 | BSA TAMRA ctr inactive | TCR-CD3 inh conf inactive
CCOC(=O)NC(=O)/C(C#N)=C\Nc1ccc(Cl)cc1Cl	none
CC(C)CNC(=O)C1CSCCS(=O)(=O)N1Cc1ccc(F)cc1 (stereo unspecified)	none (no result: TCR-CD3 inh)
Cc1cc2cc(CNC(=O)c3ccc(S(=O)(=O)N4CCCCC4)cc3)ccc2[nH]1	TCR-CD3 inh 20 | BSA TAMRA ctr inactive | TCR-CD3 inh conf inactive
O=C(COc1cccc2c1CCNC2=O)Nc1ccc(Cl)cc1	none
O=C(NC(=S)NNC(=O)c1ccccc1O)c1ccc([N+](=O)[O-])cc1	TCR-CD3 inh 19 | BSA TAMRA ctr inactive | TCR-CD3 inh conf inactive
CC(C)Cc1nnc(NC(=O)CCC(=O)NC2CCCCC2)s1	TCR-CD3 inh 20 | BSA TAMRA ctr inactive | TCR-CD3 inh conf inactive
COC(=O)C1CN(Cc2ccc(Cl)cc2)CCS(=O)(=O)N1Cc1cn(Cc2ccc(Cl)cc2)nn1 (stereo unspecified)	none (no result: TCR-CD3 inh)
CCCCN(C(=O)c1cccc(-n2cccc2)c1)c1c(N)n(CCCC)c(=O)[nH]c1=O	TCR-CD3 inh 39 | BSA TAMRA ctr inactive | TCR-CD3 inh conf inactive
COC(=O)Nc1ccc(S(=O)(=O)NNC(=O)c2c(O)c3ccccc3n(C)c2=O)cc1	TCR-CD3 inh 56 | BSA TAMRA ctr inactive | TCR-CD3 inh conf 25
Cn1c(=O)c(C(=O)NNC(=O)c2ccccc2F)c(O)c2ccccc21	TCR-CD3 inh 33 | BSA TAMRA ctr inactive | TCR-CD3 inh conf 28
COc1ccc(C(=O)C=CNNC(=O)c2ccc(Cl)cc2)cc1	TCR-CD3 inh 22 | BSA TAMRA ctr inactive | TCR-CD3 inh conf 24
Cc1cccc(Nc2nc(-c3ccc(F)c(C)c3)cs2)n1	none
